This is an account of results in ChEMBL document CHEMBL3243966, “Synthesis of substituted 1-hydroxy-2-naphthanilides as potential cestodicidal agents” (J Med Chem, 1978).

Each structure is given as a SMILES string. Active and inactive are the calls of the source. The calls are words filed in the database; no cut-off is given here.

Series [1] concerns Rodentolepis nana. In words: Cestodicidal activity against Hymenolepis nana infected in po dosed rat assessed as […] after 3 days. The format is functional. Conditions: 72 h, read-out: MED.
Series [2] has as its system Rodentolepis nana. The series is described as follows: Cestodicidal activity against Hymenolepis nana infected in rat assessed as reduction in 98 to 100% of worm load at 250 mg/kg, po after 3 days. The format is functional, organism-based. Also on record: dose 250 mg/kg. Summed up: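 Newly weaned male Freiburg-strain rats (25-30 g) infected orally with 200 viable H. nana ova; faecal ova-positive animals treated on day 15 after overnight fast. Single oral dose, starting at 250 mg/kg, then 100, 50, 13, 7.5 mg/kg; three treated, three untreated controls per group. Sacrificed day 3 post-treatment after fasting; small intestine worms collected and scored. Minimum effective dose: lowest giving score ≤10% of control.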

The nature of series [3]: Cestodicidal activity against Hymenolepis diminuta infected in rat assessed as reduction in worm load at 10 mg/kg, po relative to control. It counts as functional. Also noted: scale not given: the % may be the effect or the level left. Summed up: (§1)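 Single oral 10 mg/kg dose, with worm-load reduction as the read-out. H. diminuta was tested in rats; Taenia sp. was tested in naturally infected dogs.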

Series [4] deals with Taenia. The series is described as follows: Cestodicidal activity against Taenia species infected in dog assessed as reduction in worm load at 10 mg/kg, po relative to control. The format is functional. Also noted: scale not given: the % may be the effect or the level left. Summed up: as §1
Series [5] deals with Rattus norvegicus. The series is described as follows: Toxicity in rat at 5 g/kg, po. It counts as organism-based. The following applies: in vivo, 5000 mg/kg.
The test system of series [6] is Rattus norvegicus. In words: Toxicity in rat at 5 g/kg, ip. The format is organism-based. Conditions: in vivo, 5000 mg/kg.
Series [7] deals with Rattus norvegicus. In words: Toxicity in rat at 5 g/kg, po assessed as mortality. It counts as organism-based. The following applies: in vivo, 5000 mg/kg.
The test system of series [8] is Rattus norvegicus. The series is described as follows: Toxicity in rat at 5 g/kg, ip assessed as mortality. The format is organism-based. Conditions: in vivo, 5000 mg/kg.
Series [9] deals with Rattus norvegicus. The series is described as follows: Toxicity in rat infected with Hymenolepis nana at 1 g/kg. It counts as organism-based. Conditions: in vivo, 1000 mg/kg. Summed up:
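Young rats infected with H. nana received 1 g/kg, and tolerance was assessed.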

For series [10], the system named is Mastomys natalensis. In words: Toxicity in po dosed natal multimammate mouse. It counts as organism-based. The following applies: in vivo. Summed up: (§2)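 Acute toxicity study in Mastomys natalensis and dogs, with the compound given orally or intraperitoneally.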
Series [11] has as its system Mastomys natalensis. The series is described as follows: Toxicity in ip dosed natal multimammate mouse. The format is organism-based. The following applies: in vivo. Summed up: as §2
Series [12] relates to Canis familiaris. The series is described as follows: Toxicity in po dosed dog. It counts as organism-based, Canis lupus familiaris. Conditions: in vivo. Summed up: as §2
Series [13] concerns Canis familiaris. In words: Toxicity in ip dosed dog. It counts as organism-based, Canis lupus familiaris. Conditions: in vivo. In short, it runs like this:
as §2

With `O=C(Nc1ccc([N+](=O)[O-])cc1)c1cc(Br)c2ccccc2c1O`, the minimal effective dose in series [1] amounted to 100 mg/kg.
On to `O=c1c2cc(Br)c3ccccc3c2oc(=S)n1-c1ccc([N+](=O)[O-])cc1`, for which, in series [2], the outcome was inactive.
The same measure, in the same setting: under `Nc1ccccc1NC(=O)c1cc(Br)c2ccccc2c1O` stands “inactive”.
Consider `O=C(Nc1ccc([N+](=O)[O-])cc1Cl)c1cc(Br)c2ccccc2c1O`, for which the minimal effective dose in series [1] was found to be 13 mg/kg.
Turning to `CC1CCN(c2ccc(NC(=O)c3ccc4ccccc4c3O)cc2[N+](=O)[O-])CC1`, in [2], the result was inactive.
In the case of `O=C(Nc1ccc(Cl)c([N+](=O)[O-])c1)c1ccc2ccccc2c1O`, the result in series [2] was inactive.
Still for that read-out and setting: next, `O=C(Nc1ccc([N+](=O)[O-])cc1)c1ccc2ccccc2c1O`: “inactive”; `O=C(Nc1ccc(N2CCOCC2)c([N+](=O)[O-])c1)c1ccc2ccccc2c1O`: “inactive”.
Turning to `O=C(Nc1ccccc1[N+](=O)[O-])c1ccc2c(Br)cccc2c1O`, the minimal effective dose in series [1] worked out at 250 mg/kg.
For the molecule `CC1CCCN(c2ccc(NC(=O)c3ccc4ccccc4c3O)cc2[N+](=O)[O-])C1` (stereo not given), the outcome in [2] was inactive.
Still for that read-out and setting: under `O=c1c2ccc3ccccc3c2oc(=S)n1-c1ccc(Cl)c([N+](=O)[O-])c1` stands “inactive”; under `O=c1oc2c(ccc3ccccc32)c(=O)n1-c1ccccc1[N+](=O)[O-]`, “inactive”.
As for `O=C(Nc1ccc(N=C=S)cc1)c1ccc2ccccc2c1O`, the minimal effective dose in [1] is 100 mg/kg.
`O=C(Nc1ccc(N2CCN(c3ccccc3)CC2)c([N+](=O)[O-])c1)c1ccc2ccccc2c1O`: in [2], the outcome was inactive.
On the same count and under the same terms, next, `Nc1ccccc1NC(=O)c1ccc2ccccc2c1O`: “inactive”; `O=c1oc2c(ccc3ccccc32)c(=O)n1-c1ccc([N+](=O)[O-])cc1Cl`: “inactive”; `O=c1c2cc(Br)c3ccccc3c2oc(=S)n1-c1ccc(Cl)cc1[N+](=O)[O-]`: “inactive”.
On the same count and under the same terms, next, `O=c1c2ccc3ccccc3c2oc(=S)n1-c1ccc([N+](=O)[O-])cc1`: “inactive”.
As to `O=C(Nc1ccc(N2CCCCC2)c([N+](=O)[O-])c1)c1ccc2ccccc2c1O`, the outcome in [2] was inactive.
`O=c1c2ccc3ccccc3c2oc(=S)n1-c1ccc(Cl)cc1[N+](=O)[O-]`: the outcome in series [2] was inactive.
Same read-out and setting: under `O=c1c2ccc3ccccc3c2oc(=S)n1-c1ccc(Cl)cc1Cl` stands “inactive”.
As to `CN1CCN(c2ccc(NC(=O)c3ccc4ccccc4c3O)cc2[N+](=O)[O-])CC1`, in series [2], the outcome was inactive.
Take `O=c1oc2c(cc(Br)c3ccccc32)c(=O)n1-c1ccc(Cl)cc1Cl`: in series [2], the outcome was inactive.
On the same count and under the same terms, next, `O=c1c2cc(Br)c3ccccc3c2oc(=S)n1-c1ccc([N+](=O)[O-])cc1Cl`: “inactive”; `Nc1ccc(NC(=O)c2cc(Br)c3ccccc3c2O)c(Cl)c1`: “inactive”.
Consider `O=c1oc2c(cc(Br)c3ccccc32)c(=O)n1-c1ccc([N+](=O)[O-])cc1Cl`, for which, in series [2], the result was inactive.
The same measure, in the same setting: next, `O=C(Nc1ccc([N+](=O)[O-])cc1Cl)c1ccc2ccccc2c1O`: “inactive”.
`O=C(Nc1ccc(N=C=S)cc1Cl)c1cc(Br)c2ccccc2c1O`: the minimal effective dose in series [1] was 250 mg/kg.
On the same count and under the same terms, under `O=C(Nc1ccc(Cl)cc1Cl)c1cc(Br)c2ccccc2c1O` stands 50 mg/kg.
On to `O=c1oc2c(ccc3ccccc32)c(=O)n1-c1ccc(Cl)c([N+](=O)[O-])c1`, for which the result in [2] was inactive.
In the case of `O=C(Nc1ccc(N=C=S)cc1Cl)c1ccc2ccccc2c1O`, the minimal effective dose in [1] was found to be 7.5 mg/kg. The Activity in [3] is 100%; in series [4], 100%; in [5] it was “Non-toxic”; in series [6], “Non-toxic”; in [7] it was “Non-toxic”; in series [8] it was “Non-toxic”. Besides, the Activity entry in series [9], in [10], in series [11], in [12] and in [13] was “Non-toxic” throughout.
Regarding `O=C(Nc1ccc(Cl)cc1[N+](=O)[O-])c1cc(Br)c2ccccc2c1O`, the minimal effective dose in series [1] came out at 250 mg/kg.
Turning to `O=C(Nc1ccc(N2CCCC2)c([N+](=O)[O-])c1)c1ccc2ccccc2c1O`, the outcome in series [2] was inactive.
For the molecule `O=c1c2ccc3ccccc3c2oc(=S)n1-c1ccc([N+](=O)[O-])cc1Cl`, the outcome in series [2] was inactive.
The same measure, in the same setting: next, `O=c1oc2c(ccc3ccccc32)c(=O)n1-c1ccc(Cl)cc1Cl`: “inactive”; `O=c1oc2c(ccc3ccccc32)c(=O)n1-c1ccc([N+](=O)[O-])cc1`: “inactive”; `O=c1c2ccc3ccccc3c2oc(=S)n1-c1ccccc1[N+](=O)[O-]`: “inactive”.
Turning to `O=C(Nc1ccc(Cl)cc1Cl)c1ccc2ccccc2c1O`, the outcome in series [2] was inactive.
Same read-out and setting: under `Nc1cc(NC(=O)c2ccc3ccccc3c2O)ccc1Cl` stands “inactive”; under `O=c1oc2c(cc(Br)c3ccccc32)c(=O)n1-c1ccc(Cl)cc1[N+](=O)[O-]`, “inactive”; under `Nc1cc(Cl)ccc1NC(=O)c1ccc2ccccc2c1O`, “inactive”.
Consider `O=C(Nc1ccc([N+](=O)[O-])cc1Cl)c1cc(Cl)ccc1O` [NICLOSAMIDE], for which, in [1], the minimal effective dose was 50 mg/kg.
Consider `O=C(Nc1ccccc1[N+](=O)[O-])c1ccc2ccccc2c1O`, for which, in series [2], the result was inactive.
`O=c1c2cc(Br)c3ccccc3c2oc(=S)n1-c1ccccc1[N+](=O)[O-]`: in series [2], the outcome was inactive.
Regarding `O=C(Nc1ccc(Cl)cc1[N+](=O)[O-])c1ccc2ccccc2c1O`, the outcome in series [2] was inactive.
Same read-out and setting: under `Nc1ccc(NC(=O)c2cc(Br)c3ccccc3c2O)cc1` stands “inactive”.
In the case of `O=C(Nc1ccc(Cl)c(N=C=S)c1)c1cc(Br)c2ccccc2c1O`, the minimal effective dose in series [1] came out at 100 mg/kg.
For the molecule `Nc1ccc(NC(=O)c2ccc3ccccc3c2O)cc1`, the result in series [2] was inactive.
On the same count and under the same terms, next, `Nc1ccc(NC(=O)c2ccc3ccccc3c2O)c(Cl)c1`: “inactive”.
